ChEMBL document CHEMBL1629449, “Structure-based design, synthesis, and pharmacological evaluation of 3-(aminoalkyl)-5-fluoroindoles as myeloperoxidase inhibitors” (J Med Chem, 2010)

Experiments:
Myeloperoxidase [1] = molecular target: T1, Myeloperoxidase (Homo sapiens, UniProt P05164); test: Inhibition of recombinant MPO mediated taurine chlorination by microplate reader method; assay type: single protein
T1 sequence (P05164 whole entry): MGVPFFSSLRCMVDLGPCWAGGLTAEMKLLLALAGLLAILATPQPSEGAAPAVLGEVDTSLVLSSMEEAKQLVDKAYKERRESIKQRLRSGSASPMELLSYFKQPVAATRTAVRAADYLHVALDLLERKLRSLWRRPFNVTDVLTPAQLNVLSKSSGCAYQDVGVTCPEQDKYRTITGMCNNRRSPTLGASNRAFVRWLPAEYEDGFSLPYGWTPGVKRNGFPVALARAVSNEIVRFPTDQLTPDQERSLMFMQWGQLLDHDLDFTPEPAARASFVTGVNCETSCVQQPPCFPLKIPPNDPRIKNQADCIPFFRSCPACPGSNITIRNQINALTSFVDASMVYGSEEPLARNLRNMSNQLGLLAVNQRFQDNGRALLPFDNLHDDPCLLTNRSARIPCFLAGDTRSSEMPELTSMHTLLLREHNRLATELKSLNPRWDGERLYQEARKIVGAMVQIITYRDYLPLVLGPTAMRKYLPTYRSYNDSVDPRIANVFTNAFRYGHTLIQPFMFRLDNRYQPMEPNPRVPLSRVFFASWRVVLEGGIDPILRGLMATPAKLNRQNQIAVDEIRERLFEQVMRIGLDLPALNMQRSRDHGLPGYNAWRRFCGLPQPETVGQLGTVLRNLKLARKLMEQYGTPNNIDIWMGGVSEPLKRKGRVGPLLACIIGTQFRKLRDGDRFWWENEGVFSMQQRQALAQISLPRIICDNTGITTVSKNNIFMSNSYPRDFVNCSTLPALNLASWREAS
In short: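 Recombinant MPO (40 nM) was incubated with taurine (15 mM) in pH 7.4 phosphate buffer (10 mM/300 mM NaCl) with compound up to 20 μM at 37 °C. The reaction was started with H2O2 (100 μM) and stopped with catalase after 5 min. Taurine chloramine was read with thionitrobenzoic acid at 412 nm. The no-H2O2 control was set as 100% inhibition. IC50 is the mean ± SD of 3 independent experiments.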

Myeloperoxidase [2] = molecular target: T1, Myeloperoxidase; test: Inhibition of recombinant MPO mediated LDL oxidation using MPO/Cl-/H2O2 system
In short: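 LDL was isolated from human plasma by ultracentrifugation. It was oxidised at 37 °C in PBS pH 7.2 with MPO (1 μg/mL), LDL (1000 μg/mL), HCl (4 mM), H2O2 (100 μM) and test drug, final concentrations. The reaction was stopped after 5 min on ice. Oxidised LDL was detected by ELISA with Mab AG9 (A405). Most IC50s came from three concentrations (1000, 100, 50 nM).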

[3] = molecular target: T2, Myeloperoxidase (Homo sapiens) (UniProt P05164); test: Inhibition of recombinant MPO assessed as rate of electron donation to MPO redox intermediate compound I by sequential mixing stopped flow spectroscopy
T2 sequence (whole entry): T1 sequence (P05164 whole entry)
In short: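 Stopped-flow kinetics at pH 7.4, 25 °C, in 200 mM phosphate buffer with 2% (v/v) organic solvent. Purified MPO (purity index at least 0.86) at 8 μM was premixed with 80 μM H2O2. Each kobs is the mean of at least three determinations. k3 was taken as the slope of kobs versus substrate concentration.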

[4] = molecular target: T2, Myeloperoxidase (Homo sapiens); test: Inhibition of recombinant MPO assessed as rate of electron donation to MPO redox intermediate compound II by sequential mixing stopped flow spectroscopy
In short: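 Stopped-flow at pH 7.4, 25 °C, in 200 mM phosphate buffer. Each kobs is the mean of at least three determinations. The second-order rate constant was taken as the slope of kobs versus substrate concentration.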

Structure (SMILES)	IC50 (Myeloperoxidase [1])	IC50 (Myeloperoxidase [2])	Activity [3]	Activity [4]
Fc1ccc2[nH]cc(CCCN3CCCC3)c2c1	320 nM	210 nM	–	–
CCNCCc1c[nH]c2ccc(F)cc12	300 nM	850 nM	–	–
NCCCCCCc1c[nH]c2ccc(F)cc12	–	580 nM	–	–
CCN(CC)CCCc1c[nH]c2ccc(F)cc12	350 nM	390 nM	–	–
NCc1c[nH]c2ccc(F)cc12	900 nM	> 1000 nM	–	–
CN1CCN(Cc2c[nH]c3ccc(F)cc23)CC1	1000 nM	> 1000 nM	–	–
CCCNCCc1c[nH]c2ccc(F)cc12	800 nM	460 nM	–	–
CCCCNCCCc1c[nH]c2ccc(F)cc12	1500 nM	17 nM	–	–
NCCCCc1c[nH]c2ccc(F)cc12	–	12 nM	1.1 ×10⁷ /M/s	360 M⁻¹ s⁻¹
NCCCCCc1c[nH]c2ccc(F)cc12	–	5 nM	1 ×10⁷ /M/s	506 M⁻¹ s⁻¹
CNCCc1c[nH]c2ccc(F)cc12	200 nM	650 nM	–	–
CN1CCN(CCc2c[nH]c3ccc(F)cc23)CC1	200 nM	650 nM	–	–
NCCc1c[nH]c2ccc(F)cc12	–	940 nM	–	–
NCCCc1c[nH]c2ccc(F)cc12	–	650 nM	–	–
CCNCCCc1c[nH]c2ccc(F)cc12	300 nM	190 nM	–	–
CCCNCCCc1c[nH]c2ccc(F)cc12	170 nM	340 nM	–	–
CCN(CC)Cc1c[nH]c2ccc(F)cc12	200 nM	> 1000 nM	–	–
CNCCCc1c[nH]c2ccc(F)cc12	200 nM	26 nM	–	–
CN(C)CCCc1c[nH]c2ccc(F)cc12	–	49 nM	–	–
CCCCNCCc1c[nH]c2ccc(F)cc12	1030 nM	250 nM	–	–
CCN(CC)CCc1c[nH]c2ccc(F)cc12	–	510 nM	–	–
CN1CCN(CCCc2c[nH]c3ccc(F)cc23)CC1	350 nM	310 nM	–	–
CN(C)CCc1c[nH]c2ccc(F)cc12	–	580 nM	–	–
Fc1ccc2[nH]cc(CCN3CCCC3)c2c1	–	1030 nM	–	–
